Bioassay records deposited in PubChem by several laboratories.
ROMK mod: modulates human ROMK potassium channel activity; actives 2% (n = 130,000); P48048; B-score at 10 µM; Tet-inducible ROMK, thallium flux fluorescence; actives lie on both sides;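 active means signal ratio slope over the read window, or its plate-corrected B-score, at least 3 SD from the plate mean, either direction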;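 further: B-score of the F/F0 ratio slope over 7 to 12 s after thallium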
Target sequence (P48048 whole entry, looked up): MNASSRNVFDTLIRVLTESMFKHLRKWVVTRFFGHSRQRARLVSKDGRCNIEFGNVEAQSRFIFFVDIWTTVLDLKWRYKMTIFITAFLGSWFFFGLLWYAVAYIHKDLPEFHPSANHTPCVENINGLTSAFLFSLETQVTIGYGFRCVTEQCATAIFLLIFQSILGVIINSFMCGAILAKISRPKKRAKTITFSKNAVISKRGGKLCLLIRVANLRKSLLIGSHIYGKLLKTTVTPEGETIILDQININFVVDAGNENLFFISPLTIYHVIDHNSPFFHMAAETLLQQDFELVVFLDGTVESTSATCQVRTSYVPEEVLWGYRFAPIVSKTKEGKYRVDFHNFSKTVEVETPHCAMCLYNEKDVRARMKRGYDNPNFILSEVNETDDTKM
Pf gamet viab: inhibitors of late stage P. falciparum gametocyte viability; P. falciparum stage V gametocytes, ATP luminescence, 24 h; inhibition, % at 10.9 µM; actives 0.065% (n = 150,000); AID 743093;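 active means inhibition above the mean plus 3 SD of compounds within the control limits, set per campaign, cut at about 38% in these data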;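 further: 0% = DMSO wells and 100% = medium only without gametocytes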
Calb biofilm kill: mixtures killing C. albicans biofilm; C. albicans biofilm persisters + clotrimazole, fluorescence viability; primary screen in compound mixtures of four per well; inhibition, % at 7.6 µM; actives 0.02% (n = 120,000);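 active means inhibition above 30.3% in the primary screen of four-compound pools, then above 30% when the compound was retested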;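 further: compounds exposed to preformed 24 h biofilms for 48 h; 0% = untreated biofilm control and 100% = clotrimazole plus chlorhexidine kill blank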
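Test system: C. albicans biofilms. Buffer or medium: RPMI/MOPS medium, pH 7.0. Timing: 48 h compound exposure at 37 °C. Technique: Alamar Blue fluorescence. Evaluation: percent inhibition of biofilm viability.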
ROMK retest: confirmation of human ROMK potassium channel modulators; shares compounds with ROMK mod; ROMK thallium flux, fluorescence ratio; active compounds read low; normalized thallium flux (F/F0 slope) at 10 µM; actives 54% (n = 3,000); AID 1917;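 active means Flux at 10 µM at least 3 SD below or above vehicle control mean in one or both replicates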
* hit, by the source's call. This is one part of a sample in which hits are shown more often than they occur.

For CC(=O)C[C@@H](O)CC(=O)[C@@H]1OC(=O)CCCCCCCCc2ccccc21 the results were Pf gamet viab 17.5.
`Cc1cccc(NC(=O)c2ccc(CN3CCN(Cc4ccccc4)CC3)cc2)c1` gave ROMK mod -2.12*, Pf gamet viab 0.8, Calb biofilm kill 14.0 and ROMK retest inconclusive.
For Cc1ccc(NC(=O)c2ccc3c(c2)CCN3S(C)(=O)=O)c(C)c1 the results were Pf gamet viab 8.8.
For CCOC(=O)CCNC(=O)N1CCCC(N(C)CCc2ccccc2)C1 (centres undefined) the results were Pf gamet viab 0.9.
Screening N#C/C(=C\c1ccccn1)c1nc2ccccc2s1 returned ROMK mod -5.71*, Pf gamet viab 19.9, Calb biofilm kill -5.1 and ROMK retest 0.0321*.
Screening CO/N=C\CC(=O)Nc1ccc(Cl)c(Cl)c1 returned ROMK mod 4.71*, Pf gamet viab -7.4, Calb biofilm kill 17.7 and ROMK retest 0.0819.
Cc1cccc(Nc2ccccc2C(=O)O)c1C was read as Calb biofilm kill 7.9.
For O=C1CC2(CCCC2)C(=O)N1c1ccc(S(=O)(=O)NCC2CC2)cc1Cl the results were ROMK mod -0.253, Pf gamet viab -17.2 and Calb biofilm kill 13.0.
`COc1cc(/C=C/C(=O)Nc2ccc(N3CCCCC3)c(S(=O)(=O)Nc3ccccc3Cl)c2)cc(OC)c1OC` gave ROMK mod -0.459, Pf gamet viab -28.9 and Calb biofilm kill -14.6.
COC(=O)c1cnn(-c2ccccc2)c1/C=N/NC(=S)Nc1ccccc1 was read as ROMK mod 0.413, Pf gamet viab 3.7 and Calb biofilm kill 16.6.
For O=C(CS(=O)(=O)c1ccc2ccccc2c1)N1CCCCCC1 the results were Calb biofilm kill 17.9.
Cc1cc(Cl)ccc1Oc1ccccc1C(=O)CC#N was read as ROMK mod -0.71, Pf gamet viab 7.3 and Calb biofilm kill 16.9.
`N=c1c(C(=O)NC2CCCC2)cc2c(=O)n3ccccc3nc2n1C1CCCC1` gave Pf gamet viab -15.0.
`CCN(CC)C1CC(=O)N(c2cccc(Cl)c2)C1=O` (centres undefined) gave Pf gamet viab 4.3.
Screening COC(=O)CN1C(c2ccc(OC)cc2)=Nc2ccc(Cl)cc2C1c1ccccc1 (centres undefined) returned Pf gamet viab 10.2 and Calb biofilm kill 19.9.
For CC1(C)Cc2c(C#N)c(SCC(=O)c3ccccc3)nc(N3CCOCC3)c2CO1 the results were ROMK mod -3.91*, Pf gamet viab -7.2 and ROMK retest 0.0532*.
For Cc1cccc(OCCC(=O)N(C)CC(=O)Nc2cccc3ccccc23)c1 the results were Pf gamet viab 3.7 and Calb biofilm kill 7.2.
`Cc1cccc(C(=O)N2CCC(=O)N(C(COCc3ccc(Cl)cc3)Cc3ccccc3)CC2)c1` (centres undefined) gave ROMK mod -3.53*, Pf gamet viab 0.8, Calb biofilm kill 22.1 and ROMK retest 0.0479*.
For COc1ccc(/C(C)=C2\SC(=S)N(CCC(=O)O)C2=O)cc1 the results were ROMK mod 3.1* and ROMK retest 0.0755.
Screening Cc1ccc(C)c(NC(=O)/C(C#N)=C/c2ccc(Sc3nncn3C)c([N+](=O)[O-])c2)c1 returned ROMK mod -3.11*, Calb biofilm kill 2.5 and ROMK retest 0.0604*.
For CC(=O)c1c(Cl)nc2cccc3c2c1-c1ccccc1C3=O the results were Pf gamet viab 3.6.
Screening CC1=C([N+](=O)[O-])C(c2ccc(Cl)cc2)NC(=O)N1C (centres undefined) returned Pf gamet viab -0.6.
For Clc1nc(Nc2ccc(N3CCOCC3)cc2)c2ccccc2n1 the results were ROMK mod -0.932 and Calb biofilm kill 28.6.
`O=c1[nH]cnc2scc(-c3ccc(F)cc3)c12` gave Pf gamet viab 0.9.
COc1ccc(NC(=S)N(CCO)Cc2ccccc2)cc1 was read as ROMK mod 0.13 and Calb biofilm kill 9.0.
CCCCCN1C(=O)Cn2c(nc3ccccc3c2=O)C1C (centres undefined) was read as ROMK mod 0.548, Pf gamet viab -2.1 and Calb biofilm kill 16.0.
`O=C(CNC(=O)c1ccccc1Cl)OC1CCOC1=O` (centres undefined) gave ROMK mod 0.0372, Pf gamet viab 3.9 and Calb biofilm kill 7.7.
Screening CCCCOc1ccc(CSCCN)cc1Cl returned ROMK mod -3.18*, Pf gamet viab 14.5, Calb biofilm kill 17.9 and ROMK retest inconclusive.
For COC(=O)C1=C(C)NC(C)=C(C(=O)OC)C1c1ccc(-c2cccc(Cl)c2Cl)o1 the results were Pf gamet viab 5.0 and Calb biofilm kill 21.9.
For COc1ccc2oc(=O)cc(CN(C)Cc3ccccc3)c2c1 the results were Pf gamet viab 6.2.
CC(C)/C=N\NC(=O)CCCCC(=O)N/N=C/C(C)C was read as Pf gamet viab 1.4, Calb biofilm kill 18.9 and ROMK retest 0.0825.
N#CC1=C(N)NC(SCC(=O)c2ccc(Br)cc2)=C(C#N)C12CCCCC2 was read as ROMK mod -0.848, Pf gamet viab -21.0 and Calb biofilm kill 7.0.
`CCC(NC(=O)N(Cc1ccccc1)Cc1ccc2c(c1)OCO2)(C(F)(F)F)C(F)(F)F` gave Pf gamet viab 8.9 and ROMK retest 0.077.
`CCOC(=O)c1c(C)n(-c2ccc(C)cc2)c2ccc(OCC(O)CNCCCO)cc12` (centres undefined) gave ROMK mod -3.63*, Pf gamet viab 7.8, Calb biofilm kill 5.2 and ROMK retest 0.0526*.
O=C1NC[C@H](c2ccccc2)N(CCC23CC4CC(CC(C4)C2)C3)C1=O was read as Pf gamet viab 0.7.
`CCCNC(=O)C(Cc1cccc(Cl)c1)NC(=O)c1ccccc1` (centres undefined) gave Pf gamet viab -14.5.
CC1=C(C(=O)OCc2ccccc2)C(c2cccc3ccccc23)NC(=O)N1CCCC(=O)O (centres undefined) was read as Pf gamet viab -7.2.
`CCOC(=O)C(C)CC(C)C(=O)N1CCOCCN(C(=O)C(C)CC(C)C(=O)OCC)CCOCC1` (centres undefined) gave ROMK retest 0.0909.
`CCOc1ccc(C(=O)Nc2ccc3c(c2)OCCO3)cc1` gave Pf gamet viab -2.7.
Screening CCN1C(=O)/C(=C/c2ccc(N3CCCC3)cc2)NC1=S returned ROMK mod -0.555, Pf gamet viab 12.6 and Calb biofilm kill -3.2.
Screening CCOC(=O)COc1cccc2c(=O)n(CC(=O)NCc3ccccc3)ccc12 returned ROMK mod 4.73*, Pf gamet viab 26.4, Calb biofilm kill 17.5 and ROMK retest 0.0882.
For Cn1cc([N+](=O)[O-])c(C(=O)NCc2cc3cc(Cl)ccc3[nH]2)n1 the results were ROMK mod 3.36*, Calb biofilm kill 7.5 and ROMK retest 0.0924.
O=C(NCc1ccccc1)c1cc2ccc(O)cc2oc1=O was read as Pf gamet viab -13.7.
Screening OC(COc1ccc(Br)cc1)CN1CCN(c2ccccc2)CC1 (centres undefined) returned Pf gamet viab 1.9.
`CCOC(=O)C1CCN(CCCSc2ccccc2)CC1` gave Pf gamet viab -13.3.
